The text below walks through data of ChEMBL document CHEMBL1128449, “Novel 4'-substituted and 4',4"-disubstituted 3 alpha-(diphenylmethoxy)tropane analogs as potent and selective dopamine uptake inhibitors” (J Med Chem, 1995).

The target in assay [1] is Sodium-dependent serotonin transporter (Rattus norvegicus) (UniProt P31652). Description: Inhibition of [3H]citalopram binding at rat serotonin transporter; 10 uM. Put shortly: (§1)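 Contract-lab radioligand displacement, percent inhibition at 10 μM test compound; 5HTT used [³H]citalopram at 0.7 nM final, NET used [³H]desmethylimipramine at 3.0 nM final.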
Chain of Sodium-dependent serotonin transporter (Rattus norvegicus) (P31652 whole entry): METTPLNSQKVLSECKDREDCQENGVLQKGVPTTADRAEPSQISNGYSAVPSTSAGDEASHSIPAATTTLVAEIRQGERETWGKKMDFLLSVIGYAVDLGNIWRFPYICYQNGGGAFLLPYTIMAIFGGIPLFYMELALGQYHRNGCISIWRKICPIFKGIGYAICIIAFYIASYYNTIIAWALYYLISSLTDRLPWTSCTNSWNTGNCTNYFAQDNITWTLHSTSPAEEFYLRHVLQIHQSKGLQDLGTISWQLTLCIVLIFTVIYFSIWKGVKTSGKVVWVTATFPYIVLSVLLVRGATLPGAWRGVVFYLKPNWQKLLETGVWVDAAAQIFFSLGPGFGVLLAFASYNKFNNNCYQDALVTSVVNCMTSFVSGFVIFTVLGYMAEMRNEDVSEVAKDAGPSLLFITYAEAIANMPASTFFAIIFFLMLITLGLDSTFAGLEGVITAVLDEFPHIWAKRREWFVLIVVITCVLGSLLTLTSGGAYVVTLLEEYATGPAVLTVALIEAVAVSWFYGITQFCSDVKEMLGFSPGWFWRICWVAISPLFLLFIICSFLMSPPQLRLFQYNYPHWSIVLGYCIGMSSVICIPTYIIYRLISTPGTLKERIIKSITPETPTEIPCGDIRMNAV
The target in assay [2] is Norepinephrine transporter (Rattus norvegicus) (UniProt Q9WTR4). Kind of assay: Inhibition of [3H]desmethylimipramine binding at rat norepinephrine transporter; 10 uM. Put shortly:
as §1

Assay [3] has as its target T1, Sodium-dependent dopamine transporter (Rattus norvegicus, UniProt P23977). Kind of assay: Inhibition of [3H]dopamine uptake in rat caudate putamen. The assay is classed as functional, tissue-based.
The target of assay [4] is T1, Sodium-dependent dopamine transporter. Description: Affinity for rat dopamine transporter using [3H]WIN-35428 displacement. The procedure, abridged: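 Rat caudate putamen (male Sprague–Dawley, 200–250 g) homogenised in ice-cold modified Krebs-HEPES, pH 7.4, washed and used fresh (0.5% w/v). Filtration, scintillation counting. Ki from nonlinear least-squares fitting of three independent experiments, F test model selection.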

Assay [5] addresses T2, Muscarinic acetylcholine receptor M1 (Rattus norvegicus, UniProt P08482).
T2 sequence (P08482 whole entry): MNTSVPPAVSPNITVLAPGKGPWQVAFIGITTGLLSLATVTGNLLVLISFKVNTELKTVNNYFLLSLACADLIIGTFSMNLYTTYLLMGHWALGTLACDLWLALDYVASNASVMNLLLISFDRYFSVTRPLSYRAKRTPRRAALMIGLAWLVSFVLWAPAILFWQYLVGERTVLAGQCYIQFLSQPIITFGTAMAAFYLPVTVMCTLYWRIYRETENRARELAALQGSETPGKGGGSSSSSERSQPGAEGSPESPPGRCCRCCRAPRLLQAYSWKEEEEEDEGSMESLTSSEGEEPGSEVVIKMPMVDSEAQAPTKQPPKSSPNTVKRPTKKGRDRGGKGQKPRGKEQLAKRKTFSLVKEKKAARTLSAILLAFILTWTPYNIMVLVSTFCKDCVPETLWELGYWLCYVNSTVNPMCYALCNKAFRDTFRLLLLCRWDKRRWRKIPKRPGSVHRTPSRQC
Kind of assay: Affinity for rat M1 acetylcholine receptor using [3H]pirenzepine displacement.

Assay [6] deals with T3, Muscarinic acetylcholine receptor M2 (Rattus norvegicus, UniProt P10980).
T3 sequence (P10980 whole entry): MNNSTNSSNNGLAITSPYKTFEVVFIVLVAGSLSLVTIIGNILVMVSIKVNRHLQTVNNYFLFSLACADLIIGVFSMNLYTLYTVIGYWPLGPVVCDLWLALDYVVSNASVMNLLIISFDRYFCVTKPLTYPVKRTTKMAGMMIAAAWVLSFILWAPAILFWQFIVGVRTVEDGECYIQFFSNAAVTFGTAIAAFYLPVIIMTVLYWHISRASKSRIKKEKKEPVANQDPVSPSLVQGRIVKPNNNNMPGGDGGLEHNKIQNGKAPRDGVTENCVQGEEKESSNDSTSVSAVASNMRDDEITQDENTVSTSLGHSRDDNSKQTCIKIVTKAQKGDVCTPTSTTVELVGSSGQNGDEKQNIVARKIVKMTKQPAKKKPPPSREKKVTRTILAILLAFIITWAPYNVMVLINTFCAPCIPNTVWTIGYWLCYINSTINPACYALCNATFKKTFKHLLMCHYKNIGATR
Kind of assay: Affinity for rat M2 acetylcholine receptor using [3H]-AF DX 384 displacement.

Chain of Norepinephrine transporter (Rattus norvegicus) (Q9WTR4 as listed by the source): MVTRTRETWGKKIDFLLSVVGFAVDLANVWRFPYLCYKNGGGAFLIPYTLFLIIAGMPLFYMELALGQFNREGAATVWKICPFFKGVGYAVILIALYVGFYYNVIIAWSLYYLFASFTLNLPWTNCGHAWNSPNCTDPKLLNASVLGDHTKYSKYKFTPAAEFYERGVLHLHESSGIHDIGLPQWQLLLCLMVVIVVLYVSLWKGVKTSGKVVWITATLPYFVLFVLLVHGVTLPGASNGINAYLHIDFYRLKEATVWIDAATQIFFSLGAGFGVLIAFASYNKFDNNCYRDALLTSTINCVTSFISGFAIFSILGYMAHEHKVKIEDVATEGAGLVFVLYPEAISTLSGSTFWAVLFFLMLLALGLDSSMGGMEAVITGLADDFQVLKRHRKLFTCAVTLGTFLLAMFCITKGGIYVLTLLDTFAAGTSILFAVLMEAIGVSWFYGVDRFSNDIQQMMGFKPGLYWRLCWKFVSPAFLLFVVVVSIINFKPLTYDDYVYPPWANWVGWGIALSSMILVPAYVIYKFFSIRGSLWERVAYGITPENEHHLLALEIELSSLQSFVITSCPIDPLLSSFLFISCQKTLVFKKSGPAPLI
T1 sequence (P23977 whole entry): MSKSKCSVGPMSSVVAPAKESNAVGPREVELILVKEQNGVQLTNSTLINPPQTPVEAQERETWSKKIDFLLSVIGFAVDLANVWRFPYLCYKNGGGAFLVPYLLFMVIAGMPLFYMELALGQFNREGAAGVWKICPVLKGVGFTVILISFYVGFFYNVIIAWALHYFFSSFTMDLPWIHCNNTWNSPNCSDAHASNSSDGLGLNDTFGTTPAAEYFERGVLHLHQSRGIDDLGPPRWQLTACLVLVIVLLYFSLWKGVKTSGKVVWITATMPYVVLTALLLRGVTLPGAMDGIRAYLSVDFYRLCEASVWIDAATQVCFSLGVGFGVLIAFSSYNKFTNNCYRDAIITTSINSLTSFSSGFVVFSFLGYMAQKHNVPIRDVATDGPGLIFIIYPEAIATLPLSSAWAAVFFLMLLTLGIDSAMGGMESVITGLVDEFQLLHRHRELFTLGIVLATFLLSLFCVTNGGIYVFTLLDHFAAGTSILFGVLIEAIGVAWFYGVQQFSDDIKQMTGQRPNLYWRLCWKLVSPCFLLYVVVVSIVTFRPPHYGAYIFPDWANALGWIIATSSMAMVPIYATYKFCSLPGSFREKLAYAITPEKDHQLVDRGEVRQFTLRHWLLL

Regarding `CN1[C@@H]2CC[C@H]1C[C@@H](OC(c1ccccc1)c1ccc(O)cc1)C2` (stereo partly drawn), the inhibition stood at 23.3% in assay [1] and 27.3% in assay [2]. Inhibition in assay [3] was half-maximal at 677 nM (IC50).

As to `CN1[C@@H]2CC[C@H]1C[C@@H](OC(c1ccccc1)c1ccc(C(F)(F)F)cc1)C2` (stereo partly drawn), the inhibition in assay [1] is 49.1%; in assay [2], 34.6%. The compound also displayed an IC50 in assay [3] of 2150 nM.

With `Cc1ccc(C(O[C@H]2C[C@H]3CC[C@@H](C2)N3C)c2ccccc2)cc1` (stereo partly drawn), the figures for the inhibition in assay [1] and in assay [2] were 35.4% and 31.8%, respectively. Further, in assay [3], the IC50 came to 512 nM.

In the case of `CN1[C@@H]2CC[C@H]1C[C@@H](OC(c1ccccc1)c1ccc(C#N)cc1)C2` (stereo partly drawn), the inhibition worked out at 40% in assay [1] and 16% in assay [2]. In assay [3], this compound yielded an IC50 of 222 nM.

Turning to `CCc1ccc(C(O[C@H]2C[C@H]3CC[C@@H](C2)N3C)c2ccccc2)cc1` (stereo partly drawn), the inhibition in assay [1] is 42.7%; in assay [2], 32.7%. This compound also yielded an IC50 in assay [3] of 984 nM.

Turning to `COc1ccc(C(O[C@H]2C[C@H]3CC[C@@H](C2)N3C)c2ccc(OC)cc2)cc1`, the inhibition is 31% in assay [1] and 34% in assay [2]. For the same compound, affinity in assay [4] was put at a Ki of 2000 nM. For the same compound, in assay [3], the IC50 turned out to be 2880 nM.

For the compound `CN1[C@@H]2CC[C@H]1C[C@@H](OC(c1ccccc1)c1ccc(C(C)(C)C)cc1)C2` (stereo partly drawn), the inhibition turned out to be 24.7% in assay [1] and 37.6% in assay [2]. The compound also had an IC50 in assay [3] of 4460 nM.

Take `COc1ccc(C(O[C@H]2C[C@H]3CC[C@@H](C2)N3C)c2ccccc2)cc1` (stereo partly drawn): the inhibition in assay [1] was found to be 30.5%; in assay [2], 30.9%. For the same compound, in assay [4], affinity was put at a Ki of 78.4 nM. Moreover, the IC50 in assay [3] amounted to 468 nM.

In the case of `CN1[C@@H]2CC[C@H]1C[C@@H](OC(c1ccccc1)c1ccc(F)cc1)C2` (stereo partly drawn), the figures for the inhibition in assay [1] and in assay [2] were 35.2% and 37.9%, respectively.

On to `CN1[C@@H]2CC[C@H]1C[C@@H](OC(c1ccccc1)c1ccc(Br)cc1)C2` (stereo partly drawn), for which the inhibition in assay [1] amounted to 39%; in assay [2] it was 37%. In assay [3], this compound had a 50% inhibitory concentration (IC50) of 29 nM.

Take `CN1C2CCC1CC(OC(c1ccccc1)c1ccc(Cl)cc1)C2` (stereo in doubt; 7a) [listing 1 of 2 here]: the inhibition in assay [1] is 34%; in assay [2], 32%.

Turning to `CN1C2CCC1CC(OC(c1ccccc1)c1ccc(Cl)cc1)C2` (stereo in doubt; 10) [listing 1 of 2 here], the Ki in assay [5] turned out to be 4.1 nM; in assay [6], 87.4 nM. In addition, in assay [3], half-maximal inhibition (IC50) was put at 3520 nM.

Consider `CN1[C@@H]2CC[C@H]1C[C@@H](OC(c1ccc(Cl)cc1)c1ccc(Cl)cc1)C2`, for which the inhibition in assay [1] is 54%; in assay [2], greater than 43%.

Regarding `CN1C2CCC1CC(OC(c1ccccc1)c1ccc(Cl)cc1)C2` (stereo in doubt; 10) [listing 2 of 2 here], the values for the inhibition in assay [1] and in assay [2] were 37.2% and 27.9%, respectively.

Turning to `CN1C2CCC1CC(OC(c1ccc(F)cc1)c1ccc(F)cc1)C2` (stereo not drawn), the inhibition in assay [1] is 62%; in assay [2], 30%.

In the case of `CN1[C@@H]2CC[C@H]1C[C@@H](OC(c1ccc(F)cc1)c1ccc(Cl)c(Cl)c1)C2` (stereo partly drawn), the inhibition in assay [1] is 80.3%; in assay [2], greater than 57.8%. The compound further yielded an IC50 in assay [3] of 24 nM.

Consider `CN1[C@@H]2CC[C@H]1C[C@@H](OC(c1ccccc1)c1ccc(Cl)c(Cl)c1)C2` (stereo partly drawn), for which the inhibition in assay [1] came out at 66.2%; in assay [2] it was 56.5%. The same compound returned a Ki in assay [4] of 21.1 nM. Further, the 50% inhibitory concentration (IC50) in assay [3] is 47 nM.

For the compound `CN1C2CCC1CC(OC(c1ccccc1)c1ccc(Cl)cc1)C2` (stereo in doubt; 7a) [listing 2 of 2 here], the Ki turned out to be 30 nM in assay [4], 3.6 nM in assay [5] and 36.6 nM in assay [6]. 115 nM corresponded to half-maximal inhibition in assay [3] (IC50).

For the compound `CN1[C@@H]2CC[C@H]1C[C@@H](OC(c1ccc(Br)cc1)c1ccc(Br)cc1)C2`, the values for the inhibition in assay [1] and in assay [2] were 41% and 41.1%, respectively. Besides, the Ki in assay [5] turned out to be 70.8 nM. In assay [3], this compound showed an IC50 of 34 nM.

Consider `Cc1ccc(C(O[C@H]2C[C@H]3CC[C@@H](C2)N3C)c2ccc(C)cc2)cc1`, for which the inhibition in assay [1] is 35.5%; in assay [2], 35.1%. This compound registered an IC50 in assay [3] of 2540 nM.

With `CN1[C@@H]2CC[C@H]1C[C@@H](OC(c1ccccc1)c1ccc([N+](=O)[O-])cc1)C2` (stereo partly drawn), the inhibition in assay [1] worked out at 54%; in assay [2], 29%. In assay [3], half-maximal inhibition (IC50) required 219 nM.
